SMILES strings stand for the structures. Active and inactive are the calls of the source. The calls are words filed in the database; no cut-off is given here.

These results are taken from ChEMBL document CHEMBL5712908, “A genome-wide RNAi screen reveals essential therapeutic targets of breast cancer stem cells” (2019).

Assay [1] relates to SUM149PT. Put plainly: Anticancer activity against human SUM149 cells assessed as ALDHbr cells by LSR2 cytometer (reference value: 6.8%). Type of assay: functional. Put shortly: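 Cells continuously exposed to drug for 72 h in adherent culture; single-cell suspensions stained with ALDEFLUOR kit and ALDH-high population measured by flow cytometry (LSR2) against a DEAB control. Residual ALDHbr proportion reported (n = 8), mean ± SD, Student's t-test.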

Assay [2] addresses Histone-lysine N-methyltransferase EZH2 (Homo sapiens) (UniProt Q15910). Put plainly: Inhibition of EZH2 in human SUM159 cells assessed as increase in ALDHbr cells by LSR2 cytometer (reference value: 4.8%). The assay is classed as cell-based. Also noted: scale not given: the % may be the effect or the level left. Conditions: dose 0.0 µM. The method, boiled down:
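SUM159 cells exposed continuously for 72 h in adherent culture to graded doses centred on the IC50. ALDHbr proportion measured by ALDEFLUOR flow cytometry (LSR2) with DEAB as negative control; n = 10.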

Assay [3] deals with SUM-159-PT. The assay is described as follows: Anticancer activity against human SUM159 cells assessed as decrease in primary tumor sphere formation incubated for 72 hrs by Extreme limiting dilution analysis. The assay is classed as functional, cell-based. The method, boiled down: (§1)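 Cells drug-treated in adherent culture for 72 h, then plated as single cells in ultra-low attachment 96-well plates in serum-free mammary epithelium basal medium. Plating at 25/10/5/3/2/1 cells per well, 18–36 wells per condition. Wells with ≥1 sphere after 10 days scored positive. Secondary spheres were made by dissociating primary spheres. Frequency by ELDA; n = 4; pairwise chi-square test.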

Assay [4] has as its system SUM-159-PT. Put plainly: Anticancer activity against human SUM159 cells assessed as decrease in secondary tumor sphere formation incubated for 72 hrs by Extreme limiting dilution analysis. The assay is classed as functional, cell-based. The method, boiled down: as §1
Assay [5] in a line: Antitumor activity against human S68 cells assessed as K-score by measuring ALDHbr cells by LSR2 cytometer. The assay is classed as functional. Put shortly:
(§2)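 Cell lines exposed for 72 h in adherent culture to a range of concentrations centred on the MTS-derived IC50. ALDHbr proportion measured by ALDEFLUOR flow cytometry (LSR2). K-score is the linear regression coefficient, on log10-transformed doses, between the untreated condition and the dose predicted to give a 50% decrease or increase in ALDHbr proportion versus control.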

Assay [6] is described as follows: Antitumor activity against human BrCa-MZ-01 cells assessed as K-score by measuring ALDHbr cells by LSR2 cytometer. The assay is classed as functional. The method, boiled down:
as §2

The subject of assay [7] is SUM-159-PT. Put plainly: Antitumor activity against human SUM159 cells assessed as K-score by measuring ALDHbr cells by LSR2 cytometer. The assay is classed as functional. Put shortly: as §2
In assay [8] the test system is SUM149PT. The assay is described as follows: Antitumor activity against human SUM149 cells assessed as K-score by measuring ALDHbr cells by LSR2 cytometer. Type of assay: functional. The method, boiled down: as §2
In a further assay the test system is MDA-MB-436. Put plainly: Antitumor activity against human MDA-MB-436 cells assessed as K-score by measuring ALDHbr cells by LSR2 cytometer. Type of assay: functional. Put shortly:
as §2

Assay [9] has as its system SUM-159-PT. Put plainly: Synergistic anticancer activity against human SUM159 cells assessed as decrease in primary tumor sphere formation at 62 nM incubated for 72 hrs in presence of JQ1 by Extreme limiting dilution analysis. The assay is classed as functional. The method, boiled down: (§3)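 72 h adherent pretreatment (Sal/JQ1 62 nM/62 nM; docetaxel added at 2 nM where used), then single cells plated in ultra-low attachment 96-well plates in serum-free mammary epithelium basal medium at 25/10/5/3/2/1 cells/well (18–36 wells/condition). Wells with ≥1 sphere after 10 days scored positive; sphere-forming frequency by ELDA. Secondary spheres from dissociated primary spheres. n = 4; pairwise chi-square.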

Assay [10] concerns SUM-159-PT. Put plainly: Synergistic anticancer activity against human SUM159 cells assessed as decrease in secondary tumor sphere formation at 62 nM incubated for 72 hrs in presence of JQ1 by Extreme limiting dilution analysis. Type of assay: functional. The method, boiled down:
as §3

Assay [11] deals with SUM-159-PT. The assay is described as follows: Induction of apoptosis in human SUM159 cells expressing ALDHbr upto 5 uM incubated for 72 hrs by ALDEFLUOR/YO-PRO-3/ Hoechst 33342 staining based high content imaging microscopic analysis. Type of assay: functional, cell-based. The method, boiled down:
(§4)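 SUM159 at 3,000 cells/well on collagen plates, dosed at 6, 24 and 48 h post-seeding; 0.1% DMSO negative control, cisplatin positive control. At 72 h stained 30 min at 37°C with ALDEFLUOR, YO-PRO-3 and Hoechst 33342, then imaged ice-cold. YO-PRO-3-positive nuclei (above untreated signal) counted over total cells, per ALDHbr/ALDH- subpopulation; n = 6.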

Assay [12] deals with SUM-159-PT. The assay is described as follows: Induction of apoptosis in human SUM159 cells expressing ALDH upto 5 uM incubated for 72 hrs by ALDEFLUOR/YO-PRO-3/ Hoechst 33342 staining based high content imaging microscopic analysis. Type of assay: functional, cell-based. Put shortly:
as §4

Assay [13] deals with SUM-159-PT. Put plainly: Anticancer activity against human SUM159 cells assessed as effect on RFP+/BFP+ cell ratio upto 5 uM after 72 hrs by […]. The assay is classed as functional, cell-based.
For assay [14], the system named is SUM-159-PT. Put plainly: Anticancer activity against human SUM159 cells expressing BFP assessed as reduction in ALDHbr cell at 5 to 500 nM by LSR2 cytometer analysis. Conditions: dose 5-500 nM. Type of assay: functional, cell-based.
Assay [15] relates to SUM-159-PT. The assay is described as follows: Anticancer activity against human SUM159 cells expressing BFP assessed as reduction in ALDHbr cell at 50 nM by LSR2 cytometer analysis. Type of assay: functional.
Assay [16] has as its system SUM-159-PT. The assay is described as follows: Synergistic anticancer activity against human SUM159 cells expressing BFP assessed as reduction in ALDHbr cell 50 nM in presence of JQ1 by LSR2 cytometer analysis. Type of assay: functional.
Assay [17] relates to Breast cancer cell line. Put plainly: Antitumor activity against human CRCM434 negative breast cancer cells orthotopically xenografted in NSG mouse model of PDX assessed as reduction in tumor volume at 3 mg/kg, ip daily for 14 days. The assay is classed as functional, organism-based. The conditions noted are these: time 14.0 day. The method, boiled down:
(§5)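 Chemo-naïve triple-negative PDX cells injected at 100,000 per fat pad, two fat pads per NSG mouse. At ~80 mm³ tumours, mice received i.p. 3 mg/kg daily for 14 days or 50 mg/kg 5 of 7 days for 2 weeks; placebo was DMSO/HPCD 10% (1:9). Five mice (10 tumours) per group. Tumour growth monitored; after 2 weeks tumours dissociated, mouse cells excluded via anti-H2Kd, ALDHbr measured by ALDEFLUOR flow cytometry and normalised to vehicle.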

The subject of assay [18] is Breast cancer cell line. The assay is described as follows: Antitumor activity against human CRCM404 negative breast cancer cells orthotopically xenografted in NSG mouse model of PDX assessed as reduction in tumor volume at 3 mg/kg, ip daily for 14 days. Type of assay: functional, organism-based. Conditions: time 14.0 day. Put shortly: as §5
The test system of assay [19] is Breast cancer cell line. The assay is described as follows: Antitumor activity against human CRCM494 negative breast cancer cells orthotopically xenografted in NSG mouse model of PDX assessed as reduction in tumor volume at 3 mg/kg, ip daily for 14 days. The assay is classed as functional, organism-based. Conditions: time 14.0 day. The method, boiled down: as §5

For assay [20], the system named is Breast cancer cell line. Put plainly: Antitumor activity against human CRCM434 negative breast cancer cells orthotopically xenografted in NSG mouse model of PDX assessed as reduction ALDHbr cells at 3 mg/kg, ip daily for 14 days by LSR2 cytometer analysis. Type of assay: functional, organism-based. Conditions: time 14.0 day. Put shortly:
as §5

In assay [21] the test system is Breast cancer cell line. Put plainly: Antitumor activity against human CRCM404 negative breast cancer cells orthotopically xenografted in NSG mouse model of PDX assessed as reduction ALDHbr cells at 3 mg/kg, ip daily for 14 days by LSR2 cytometer analysis. Type of assay: functional, organism-based. Conditions: time 14.0 day. Put shortly:
as §5

For assay [22], the system named is Breast cancer cell line. The assay is described as follows: Antitumor activity against human CRCM494 negative breast cancer cells orthotopically xenografted in NSG mouse model of PDX assessed as reduction ALDHbr cells at 3 mg/kg, ip daily for 14 days by LSR2 cytometer analysis. Type of assay: functional, organism-based. Conditions: time 14.0 day. Put shortly: as §5

Assay [23] concerns Breast cancer cell line. The assay is described as follows: Synergistic antitumor activity against human CRCM434 negative breast cancer cells orthotopically xenografted in NSG mouse model of PDX assessed as reduction ALDHbr cells at 3 mg/kg, ip daily for 14 days cotreated with JQ1 by LSR2 cytometer analysis. The assay is classed as functional. Conditions: time 14 day.
The test system of assay [24] is Breast cancer cell line. The assay is described as follows: Synergistic antitumor activity against human CRCM404 negative breast cancer cells orthotopically xenografted in NSG mouse model of PDX assessed as reduction ALDHbr cells at 3 mg/kg, ip daily for 14 days cotreated with JQ1 by LSR2 cytometer analysis. The conditions noted are these: time 14 day. The assay is classed as functional.

In assay [25] the test system is Breast cancer cell line. Put plainly: Synergistic antitumor activity against human CRCM494 negative breast cancer cells orthotopically xenografted in NSG mouse model of PDX assessed as reduction ALDHbr cells at 3 mg/kg, ip daily for 14 days cotreated with JQ1 by LSR2 cytometer analysis. The assay is classed as functional. The conditions noted are these: time 14 day.

In assay [26] the test system is Breast cancer cell line. The assay is described as follows: Antitumor activity against human reimplanted CRCM434 negative breast cancer cells orthotopically xenografted in NSG mouse model of PDX assessed as reduction tumor volume at 3 mg/kg, ip daily for 14 days by limiting dilation analysis. Type of assay: functional, organism-based. The conditions noted are these: time 14.0 day. Put shortly: (§6)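 After 2 weeks of i.p. treatment (3 mg/kg daily or 50 mg/kg 5 of 7 days), dissociated PDX tumour cells reimplanted into secondary NSG mice at 50, 500 or 5,000 cells. A mouse counted as tumour-bearing once a tumour reached 10 mm. bCSC frequency per 10,000 cells estimated by ELDA; pairwise chi-square test.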

Assay [27] has as its system Breast cancer cell line. Put plainly: Antitumor activity against human reimplanted CRCM404 negative breast cancer cells orthotopically xenografted in NSG mouse model of PDX assessed as reduction tumor volume at 3 mg/kg, ip daily for 14 days by limiting dilation analysis. Conditions: time 14.0 day. The assay is classed as functional, organism-based. Put shortly:
as §6

Assay [28] relates to Breast cancer cell line. Put plainly: Antitumor activity against human reimplanted CRCM494 negative breast cancer cells orthotopically xenografted in NSG mouse model of PDX assessed as reduction tumor volume at 3 mg/kg, ip daily for 14 days by limiting dilation analysis. The assay is classed as functional, organism-based. The conditions noted are these: time 14.0 day. The method, boiled down: as §6

Sequence of Histone-lysine N-methyltransferase EZH2 (Homo sapiens) (Q15910 whole entry, looked up): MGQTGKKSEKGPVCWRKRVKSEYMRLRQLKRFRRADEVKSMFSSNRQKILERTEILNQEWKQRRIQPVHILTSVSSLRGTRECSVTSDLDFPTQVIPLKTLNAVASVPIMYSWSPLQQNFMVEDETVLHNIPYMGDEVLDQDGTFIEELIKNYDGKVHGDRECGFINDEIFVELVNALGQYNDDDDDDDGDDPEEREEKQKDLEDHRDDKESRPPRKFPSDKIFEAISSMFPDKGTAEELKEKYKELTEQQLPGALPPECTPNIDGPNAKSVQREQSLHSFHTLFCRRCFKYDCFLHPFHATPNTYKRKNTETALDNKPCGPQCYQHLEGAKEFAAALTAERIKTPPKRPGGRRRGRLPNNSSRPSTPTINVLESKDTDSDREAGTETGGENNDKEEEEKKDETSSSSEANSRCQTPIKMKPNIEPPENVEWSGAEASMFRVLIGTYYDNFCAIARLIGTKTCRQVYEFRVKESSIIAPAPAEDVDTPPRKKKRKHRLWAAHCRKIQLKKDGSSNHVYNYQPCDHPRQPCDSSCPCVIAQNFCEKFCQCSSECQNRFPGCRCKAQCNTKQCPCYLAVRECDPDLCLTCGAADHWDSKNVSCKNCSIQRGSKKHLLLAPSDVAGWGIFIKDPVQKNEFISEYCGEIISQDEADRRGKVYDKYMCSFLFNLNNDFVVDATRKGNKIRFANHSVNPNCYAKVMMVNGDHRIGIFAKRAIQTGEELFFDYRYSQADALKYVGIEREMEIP

As to `CCN(CC)c1ccc(C=O)cc1`, the Activity in the assay with SUM149PT [1] was found to be 0.3%; in [2], 0.2%.

In the case of `CC[C@@H](C(=O)[C@@H](C)[C@@H](O)[C@H](C)[C@@H]1O[C@@H]([C@@H](CC)C(=O)O)CC[C@@H]1C)[C@H]1O[C@]2(C=C[C@@H](O)[C@]3(CC[C@@](C)([C@H]4CC[C@](O)(CC)[C@H](C)O4)O3)O2)[C@H](C)C[C@@H]1C` [SALINOMYCIN], the outcome with SUM-159-PT [3], in the assay with SUM-159-PT [4], in the assay with SUM-159-PT [11], with SUM-159-PT [12], with SUM-159-PT [14] and in the assay with Breast cancer cell line [20] was Active. Also, the result with Breast cancer cell line [21], in the assay with Breast cancer cell line [22], in the assay with Breast cancer cell line [26], in the assay on Breast cancer cell line [27] and in the assay on Breast cancer cell line [28] was Active. Besides, the Activity was -0.19 in assay [5]; -0.07 in [6]; -0.14 in the assay with SUM-159-PT [7]; -0.06 in the assay on SUM149PT [8]; -0.12 in the assay with MDA-MB-436. The “fold change (FC)” value stood at 2.4 in the assay on SUM-159-PT [9]; 5.4 in the assay on SUM-159-PT [10]; 2 in the assay with SUM-159-PT [15]; 4 in the assay on SUM-159-PT [16]; 2 in the assay on Breast cancer cell line [23]; 2 in the assay on Breast cancer cell line [24]. Besides, the “fold change (FC)” value in the assay with Breast cancer cell line [25] was found to be 2. Moreover, the result in the assay on SUM-159-PT [13], in the assay with Breast cancer cell line [17], in the assay with Breast cancer cell line [18] and with Breast cancer cell line [19] was inactive.
